Laboratory results taken from ChEMBL document CHEMBL5653623 (J Pharmacol Exp Ther, 2015).
Activity calls are given as the source filed them. The rule behind the calls is not given here.

Key:
[1] = system: Mus musculus; assay: Effect on body weight in MitoPark mouse at 30 mg/kg administered for 15 weeks; format: functional, organism-based
Procedure, shortened: (§1)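 MitoPark mice, 5 weeks old, were allocated by baseline 60-min LMA to untreated diet or diet targeting 30 mg/kg/day (reformulated every 3 weeks). Wild-type littermates received vehicle diet. Body weight and food intake were recorded weekly. 60-min LMA (distance, rearing) was run at 8, 11, 14 and 17 weeks of age.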

[2] = system: Mus musculus; assay: Effect on behavioral phenotype in 8 weeks old MitoPark mouse assessed as locomotor activity at 30 mg/kg/day administered for 3 weeks and measured after 60 mins by truScan photo beam activity system analysis; format: functional, organism-based; procedure, shortened: as §1
[3] = system: Mus musculus; assay: Effect on behavioral changes in 14 weeks old MitoPark mouse striatum assessed as DOPAC level at 30 mg/kg/day by HPLC analysis; format: functional
Procedure, shortened: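 Striatum from MitoPark mice on diet targeting 30 mg/kg/day or vehicle diet (wild-type littermate controls) was homogenized by sonication in 0.1 M acid at 0.1 g/mL. Samples were held 60 min at 4 °C and centrifuged. Dopamine, DOPAC and HVA were measured by HPLC with electrochemical detection against a 3,4-DHBA internal standard and standard curves. Mean ± SEM.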

[4] = molecular target: T1, Dual specificity protein kinase TTK (Homo sapiens, UniProt P33981); assay: Inhibition of TTK (unknown origin)
T1 sequence (P33981 whole entry): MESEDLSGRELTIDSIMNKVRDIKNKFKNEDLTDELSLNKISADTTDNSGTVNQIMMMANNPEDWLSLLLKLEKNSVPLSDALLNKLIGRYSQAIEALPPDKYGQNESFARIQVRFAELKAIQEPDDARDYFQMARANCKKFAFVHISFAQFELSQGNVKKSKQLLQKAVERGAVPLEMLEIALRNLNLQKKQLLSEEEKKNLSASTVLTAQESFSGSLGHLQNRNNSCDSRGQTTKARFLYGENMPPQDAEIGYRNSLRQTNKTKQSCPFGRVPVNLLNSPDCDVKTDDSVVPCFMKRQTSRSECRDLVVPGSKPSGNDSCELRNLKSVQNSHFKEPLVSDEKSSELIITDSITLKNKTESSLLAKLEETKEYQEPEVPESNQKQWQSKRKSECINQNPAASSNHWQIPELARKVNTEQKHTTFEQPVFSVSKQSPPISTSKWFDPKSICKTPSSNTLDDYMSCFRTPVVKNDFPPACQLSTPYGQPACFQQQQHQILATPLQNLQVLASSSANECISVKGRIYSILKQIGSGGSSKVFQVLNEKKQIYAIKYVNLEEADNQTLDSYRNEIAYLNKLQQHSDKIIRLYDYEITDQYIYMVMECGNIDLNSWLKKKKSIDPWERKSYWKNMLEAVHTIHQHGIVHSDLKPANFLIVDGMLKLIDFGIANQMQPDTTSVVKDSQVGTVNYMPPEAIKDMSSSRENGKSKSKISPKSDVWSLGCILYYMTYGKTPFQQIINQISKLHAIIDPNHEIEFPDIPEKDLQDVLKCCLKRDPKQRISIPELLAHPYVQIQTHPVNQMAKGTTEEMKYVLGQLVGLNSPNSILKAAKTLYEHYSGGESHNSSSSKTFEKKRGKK

[5] = Toxicity in C57Bl/6 mouse assessed as lower food intake measured after 1 to 3 days; conditions: in vivo, time 1-3 day
Procedure, shortened: (§2)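 Male C57Bl/6 mice, singly housed on a reversed 12 h light cycle, were fed diet formulated to give 3, 10, 30, 60 or 120 mg/kg/day (assumes 3 g/day intake) or untreated diet for 11 days. Body weight and food intake were monitored. Spontaneous locomotion and rearing were recorded over 60 min. On day 11, mice were euthanized 4, 8 or 24 h after dark onset and plasma and brain drug levels measured; n = 5 per group.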

[6] = Unbound plasma concentration in C57Bl/6 mouse administered for 11 days and measured after 24 hrs; format: ADME, cell-free; conditions: 264 h, time 11 day; procedure, shortened: as §2
[7] = Unbound brain concentration in C57Bl/6 mouse at 10 mg/kg, po administered for 1 hr; format: ADME, organism-based; conditions: in vivo
[8] = molecular target: T2, Peroxisome proliferator-activated receptor gamma (Homo sapiens, UniProt P37231); assay: Inhibition of peroxisome proliferator-activated receptors gamma (unknown origin)
T2 sequence (P37231 whole entry): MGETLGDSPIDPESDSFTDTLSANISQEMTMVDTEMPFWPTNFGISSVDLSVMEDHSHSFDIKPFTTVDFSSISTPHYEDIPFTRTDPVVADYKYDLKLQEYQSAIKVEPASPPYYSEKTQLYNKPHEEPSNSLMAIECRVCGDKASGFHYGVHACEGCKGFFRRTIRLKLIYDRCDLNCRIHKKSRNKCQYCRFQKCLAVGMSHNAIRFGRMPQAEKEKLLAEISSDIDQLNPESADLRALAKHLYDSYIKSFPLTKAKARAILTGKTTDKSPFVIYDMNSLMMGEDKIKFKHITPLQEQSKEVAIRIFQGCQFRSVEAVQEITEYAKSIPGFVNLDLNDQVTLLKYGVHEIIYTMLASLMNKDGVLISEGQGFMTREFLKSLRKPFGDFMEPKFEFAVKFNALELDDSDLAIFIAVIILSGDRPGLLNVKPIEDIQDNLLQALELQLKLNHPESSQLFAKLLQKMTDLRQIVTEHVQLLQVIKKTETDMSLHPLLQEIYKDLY
Procedure, shortened: (§3)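 Radioligand binding selectivity screen was run at 10 μM, mean of three determinations. Where inhibition exceeded 50%, full concentration-displacement curves were run in triplicate and IC50 was obtained by nonlinear least-squares regression.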

[9] = molecular target: Leucine-rich repeat serine/threonine-protein kinase 2 (Mus musculus) (UniProt Q5S006); assay: In vivo inhibition of LRRK2 in C57Bl/6 mouse brain assessed as total LRRK2 protein level at 3 to 120 mg/kg administered for 11 days and measured for 4 to 24 hrs by Western blotting analysis; format: functional, organism-based; conditions: dose 3-120 mg/kg, time 11.0 day
Leucine-rich repeat serine/threonine-protein kinase 2 (Mus musculus), sequence (Q5S006 whole entry): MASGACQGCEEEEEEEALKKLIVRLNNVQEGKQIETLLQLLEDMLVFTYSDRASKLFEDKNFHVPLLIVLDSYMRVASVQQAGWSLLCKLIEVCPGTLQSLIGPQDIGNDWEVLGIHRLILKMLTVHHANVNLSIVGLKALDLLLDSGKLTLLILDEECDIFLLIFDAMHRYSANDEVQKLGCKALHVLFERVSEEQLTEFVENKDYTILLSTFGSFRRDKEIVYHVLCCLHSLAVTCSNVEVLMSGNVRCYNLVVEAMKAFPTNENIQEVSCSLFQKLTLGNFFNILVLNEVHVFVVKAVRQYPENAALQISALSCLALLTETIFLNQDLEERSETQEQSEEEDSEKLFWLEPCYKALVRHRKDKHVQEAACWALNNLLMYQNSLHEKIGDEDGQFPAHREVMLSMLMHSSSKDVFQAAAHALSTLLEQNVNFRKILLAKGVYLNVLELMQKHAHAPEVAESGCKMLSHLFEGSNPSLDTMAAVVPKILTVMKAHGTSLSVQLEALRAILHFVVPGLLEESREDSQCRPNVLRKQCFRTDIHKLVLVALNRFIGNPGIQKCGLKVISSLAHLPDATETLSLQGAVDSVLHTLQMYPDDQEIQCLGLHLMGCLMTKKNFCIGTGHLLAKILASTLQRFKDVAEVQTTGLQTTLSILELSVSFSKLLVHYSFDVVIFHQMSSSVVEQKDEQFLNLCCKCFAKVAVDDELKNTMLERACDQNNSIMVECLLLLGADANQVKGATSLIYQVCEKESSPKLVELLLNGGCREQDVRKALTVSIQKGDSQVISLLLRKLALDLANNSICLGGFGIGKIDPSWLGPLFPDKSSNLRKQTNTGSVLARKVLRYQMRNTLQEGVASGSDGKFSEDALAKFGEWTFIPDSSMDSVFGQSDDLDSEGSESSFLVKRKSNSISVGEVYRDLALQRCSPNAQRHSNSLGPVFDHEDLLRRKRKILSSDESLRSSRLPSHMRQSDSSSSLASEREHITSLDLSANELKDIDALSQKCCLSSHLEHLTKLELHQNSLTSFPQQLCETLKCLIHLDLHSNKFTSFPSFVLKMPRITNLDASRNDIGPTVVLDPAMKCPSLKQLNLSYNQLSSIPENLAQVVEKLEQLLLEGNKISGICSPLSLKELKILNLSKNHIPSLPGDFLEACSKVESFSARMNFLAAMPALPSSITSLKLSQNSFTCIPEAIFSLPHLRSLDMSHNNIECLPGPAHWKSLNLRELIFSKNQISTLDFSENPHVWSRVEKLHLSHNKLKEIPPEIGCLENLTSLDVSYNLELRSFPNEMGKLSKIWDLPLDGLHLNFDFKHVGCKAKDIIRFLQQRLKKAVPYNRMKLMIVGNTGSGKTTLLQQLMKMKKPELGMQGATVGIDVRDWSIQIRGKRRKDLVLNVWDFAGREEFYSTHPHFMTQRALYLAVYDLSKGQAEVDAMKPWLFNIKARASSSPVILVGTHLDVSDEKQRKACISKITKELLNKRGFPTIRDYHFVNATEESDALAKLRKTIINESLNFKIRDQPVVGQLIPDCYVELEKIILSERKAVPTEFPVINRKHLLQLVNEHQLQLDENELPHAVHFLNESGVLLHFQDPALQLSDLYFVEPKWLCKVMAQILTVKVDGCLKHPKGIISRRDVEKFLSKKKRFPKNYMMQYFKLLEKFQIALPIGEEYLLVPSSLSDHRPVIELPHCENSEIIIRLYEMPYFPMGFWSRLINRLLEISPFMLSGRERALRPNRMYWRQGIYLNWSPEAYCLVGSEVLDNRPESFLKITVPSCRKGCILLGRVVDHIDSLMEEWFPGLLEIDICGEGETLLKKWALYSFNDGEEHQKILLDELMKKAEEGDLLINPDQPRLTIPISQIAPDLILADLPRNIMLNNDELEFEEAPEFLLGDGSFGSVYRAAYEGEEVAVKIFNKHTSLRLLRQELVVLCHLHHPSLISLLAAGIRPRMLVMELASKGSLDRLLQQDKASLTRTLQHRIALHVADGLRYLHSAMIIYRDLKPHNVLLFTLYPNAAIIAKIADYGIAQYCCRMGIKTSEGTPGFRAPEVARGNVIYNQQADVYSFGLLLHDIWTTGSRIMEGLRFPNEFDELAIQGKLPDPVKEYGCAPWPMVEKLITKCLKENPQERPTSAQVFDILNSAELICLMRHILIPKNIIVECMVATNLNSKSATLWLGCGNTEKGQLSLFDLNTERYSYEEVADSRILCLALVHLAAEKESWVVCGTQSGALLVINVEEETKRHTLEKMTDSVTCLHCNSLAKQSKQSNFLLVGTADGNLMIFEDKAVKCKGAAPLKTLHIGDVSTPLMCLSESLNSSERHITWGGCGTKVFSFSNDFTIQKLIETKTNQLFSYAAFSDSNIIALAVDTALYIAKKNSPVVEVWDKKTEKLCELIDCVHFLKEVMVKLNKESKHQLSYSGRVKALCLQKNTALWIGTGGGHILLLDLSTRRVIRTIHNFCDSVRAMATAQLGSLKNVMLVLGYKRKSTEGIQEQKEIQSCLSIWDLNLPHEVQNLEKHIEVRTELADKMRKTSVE
Procedure, shortened: (§4)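 Male C57Bl/6 mice, singly housed on a reversed light cycle. Fed drug diet targeted to 3, 10, 30, 60 or 120 mg/kg/day (assuming 3 g/day intake), or untreated diet, for 11 days. Killed 4, 8 or 24 h after dark-cycle onset, n = 5 per group. Cortex immunoblotted for pSer935/total LRRK2 and total LRRK2/GAPDH. Total LRRK2 detected with MJFF2 antibody.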

[10] = Unbound brain concentration in C57Bl/6 mouse at 1 mg/kg, po administered for 1 hr; format: ADME, organism-based; conditions: in vivo
[11] = system: Mus musculus; assay: Effect on behavioral changes in 8 weeks old MitoPark mouse striatum assessed as TH level at 30 mg/kg/day administered for 3 weeks by […] relative to control; format: functional
[12] = molecular target: Sodium-dependent noradrenaline transporter (Homo sapiens, UniProt P23975); assay: Inhibition of norepinephrine transporter (unknown origin); procedure, shortened: as §3
Sodium-dependent noradrenaline transporter, sequence (P23975 whole entry): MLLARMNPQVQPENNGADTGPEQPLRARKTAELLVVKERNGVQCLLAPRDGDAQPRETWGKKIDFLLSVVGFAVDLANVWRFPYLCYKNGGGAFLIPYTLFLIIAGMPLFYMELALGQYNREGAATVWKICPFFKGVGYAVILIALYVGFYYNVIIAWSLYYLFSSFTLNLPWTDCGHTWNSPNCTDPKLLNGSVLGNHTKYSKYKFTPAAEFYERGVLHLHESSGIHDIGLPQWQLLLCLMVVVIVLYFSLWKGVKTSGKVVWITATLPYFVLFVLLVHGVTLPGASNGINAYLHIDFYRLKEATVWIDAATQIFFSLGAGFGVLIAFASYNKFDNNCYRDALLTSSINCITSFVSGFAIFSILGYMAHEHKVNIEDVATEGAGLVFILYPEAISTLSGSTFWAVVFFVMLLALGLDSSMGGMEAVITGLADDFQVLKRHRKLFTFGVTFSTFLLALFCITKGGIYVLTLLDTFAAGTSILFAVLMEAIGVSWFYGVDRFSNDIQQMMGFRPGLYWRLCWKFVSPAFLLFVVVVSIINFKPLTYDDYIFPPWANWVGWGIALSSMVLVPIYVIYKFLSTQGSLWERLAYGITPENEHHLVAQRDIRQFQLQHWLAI

[13] = molecular target: Leucine-rich repeat serine/threonine-protein kinase 2 (Mus musculus) (UniProt Q5S006); assay: In vivo inhibition of LRRK2 in C57Bl/6 mouse brain assessed as inhibition of pSer935 LRRK2 administered for 11 days and measured after 24 hrs by Western blotting analysis; format: functional, organism-based; conditions: dose 3-120 mg/kg, time 11.0 day; procedure, shortened: as §4
[14] = Cmax in C57Bl/6 mouse at 10 mg/kg, po measured after 480 mins by LC-MS/MS analysis; format: ADME, organism-based; conditions: in vivo
Procedure, shortened: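 Male C57Bl/6 mice (20-25 g) given a single IV dose (2 mg/kg) or oral dose (10 mg/kg). Blood was sampled at 5, 15, 30, 60, 120, 240, 360 and 480 min and plasma prepared by centrifugation. Plasma drug levels were measured by LC/MS/MS. Values are mean (CV%), N=3.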

With `C[C@@H]1CN(c2cc(-c3n[nH]c4ccc(OC5(C)CC5)cc34)ncn2)C[C@H](C)O1` [MLi-2] the Activity [1] was “inactive”, the Activity [2] was “Active” and the Activity [3] was 7521 ng/g. For the same compound, the IC50 [4] was 0.935 µM, the Activity [5] was “Toxic” and the “Drug uptake(free)” value [6] was “Active”. For the same compound, the “Drug uptake(free)” value [7] was 25.4 nM, the IC50 [8] was 6.5 µM and the inhibition [9] was “inactive”. The “Drug uptake(free)” value [10] was 0.6 nM, the Activity [11] was 49.89% and the IC50 [12] was 3.8 µM. For the same compound, the inhibition [13] was “Dose-Dependent Effect” and the Cmax [14] was 298 nM.
